Assay [1] deals with L1210. Nature of the assay: Inhibition against L1210 mouse leukemia cells; No effect. It is filed as functional. The following applies: read-out: ID50 (the source's name).
The test system of assay [2] is L1210. Nature of the assay: Inhibition against L1210 mouse leukemia cells; Inactive. Format: functional. The following applies: read-out: ID50 (the source's name).
Assay [3] concerns L1210. Nature of the assay: Inhibition against L1210 mouse leukemia cells. It is filed as functional. Particulars: read-out: ID50 (the source's name). The gist of the method: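 Growth inhibition of L1210 mouse leukemia cells in culture, reported as ID50 (molar concentration).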
The test system of assay [4] is P388. Nature of the assay: Compound was evaluated for the 7-day percent change in weight of mice infected with P388 leukemia at a dose of 100 […] in b.i.d. x 4 schedule. Format: functional, Mus musculus. The gist of the method: (§1)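 Male B6D2F₁J mice in groups of five received 10⁶ P388 cells ip on day 0. Compound was then given ip in water on the stated schedule. Body weights were taken on days 1 and 7, and the change is expressed as a percentage. Survival was also recorded as percent increase in life span.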

Assay [5] relates to P388. Nature of the assay: Compound was evaluated for the 7-day percent change in weight of mice infected with P388 leukemia at a dose of 100 […] in q.d. 1-4 schedule. Format: functional, Mus musculus. The gist of the method: as §1
For assay [6], the system named is P388. The experiment in a line: Compound was evaluated for the 7-day percent change in weight of mice infected with P388 leukemia at a dose of 120 […] in q.d. 1-9 schedule. It is filed as functional, Mus musculus. The gist of the method: as §1
The test system of assay [7] is P388. The experiment in a line: Compound was evaluated for the 7-day percent change in weight of mice infected with P388 leukemia at a dose of 200 […] in b.i.d. x 4 schedule. Format: functional, Mus musculus. The gist of the method: as §1
Assay [8] concerns P388. Nature of the assay: Compound was evaluated for the 7-day percent change in weight of mice infected with P388 leukemia at a dose of 200 […] in q.d. 1-4 schedule. Format: functional, Mus musculus. In short, it runs like this:
as §1

For assay [9], the system named is P388. Nature of the assay: Compound was evaluated for the 7-day percent change in weight of mice infected with P388 leukemia at a dose of 240 […] in q.d. 1-9 schedule. It is filed as functional, Mus musculus. The gist of the method:
as §1

Assay [10] has as its system P388. Nature of the assay: Compound was evaluated for the 7-day percent change in weight of mice infected with P388 leukemia at a dose of 400 […] in b.i.d. x 4 schedule. Format: functional, Mus musculus. In short, it runs like this: as §1
In assay [11] the test system is P388. The experiment in a line: Compound was evaluated for the 7-day percent change in weight of mice infected with P388 leukemia at a dose of 50 […] in b.i.d. x 4 schedule. Format: functional, Mus musculus. In short, it runs like this:
as §1

The subject of assay [12] is P388. The experiment in a line: Compound was evaluated for the 7-day percent change in weight of mice infected with P388 leukemia at a dose of 50 […] in q.d. 1-4 schedule. Format: functional, Mus musculus. The gist of the method:
as §1

Assay [13] relates to P388. Nature of the assay: Percent increase in survival of P388 leukemic mice at a compound dose 400 mg/kg (b.i.d. x 4) or 240 mg/kg (q.d. 1-9) was given intraperitoneally in water. Format: functional, Mus musculus. The gist of the method:
(§2)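 Male B6D2F1J mice, five per group, received 10^6 P388 leukemia cells ip on day 0. Treatment was ip in water on q.d. 1-4, b.i.d. × 4 or q.d. 1-9 schedules. Survival was recorded, and increase in life span (ILS) was calculated relative to untreated controls. Toxicity was judged by weight loss.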

The subject of assay [14] is P388. Nature of the assay: Compound was evaluated for the median survival time of mice infected with P388 leukemia at a dose of 100 […] in b.i.d. x 4 schedule. Format: functional, Mus musculus. In short, it runs like this: as §2
Assay [15] relates to P388. Nature of the assay: Compound was evaluated for the median survival time of mice infected with P388 leukemia at a dose of 100 […] in q.d. 1-4 schedule. Format: functional, Mus musculus. The gist of the method: as §2
Assay [16] deals with P388. The experiment in a line: Compound was evaluated for the median survival time of mice infected with P388 leukemia at a dose of 120 […] in q.d. 1-9 schedule. Format: functional, Mus musculus. In short, it runs like this:
as §2

Assay [17] deals with P388. Nature of the assay: Compound was evaluated for the median survival time of mice infected with P388 leukemia at a dose of 200 […] in b.i.d. x 4 schedule. It is filed as functional, Mus musculus. In short, it runs like this: as §2
The test system of assay [18] is P388. The experiment in a line: Compound was evaluated for the median survival time of mice infected with P388 leukemia at a dose of 200 […] in q.d. 1-4 schedule. It is filed as functional, Mus musculus. In short, it runs like this:
as §2

Assay [19] relates to P388. Nature of the assay: Compound was evaluated for the median survival time of mice infected with P388 leukemia at a dose of 240 […] in q.d. 1-9 schedule. It is filed as functional, Mus musculus. In short, it runs like this: as §2
The subject of assay [20] is P388. The experiment in a line: Compound was evaluated for the median survival time of mice infected with P388 leukemia at a dose of 400 […] in b.i.d. x 4 schedule. Format: functional, Mus musculus. In short, it runs like this: as §2
Assay [21] concerns P388. The experiment in a line: Compound was evaluated for the median survival time of mice infected with P388 leukemia at a dose of 50 […] in b.i.d. x 4 schedule. It is filed as functional, Mus musculus. The gist of the method:
as §2

Assay [22] has as its system P388. The experiment in a line: Compound was evaluated for the median survival time of mice infected with P388 leukemia at a dose of 50 […] in q.d. 1-4 schedule. It is filed as functional, Mus musculus. The gist of the method: as §2
Assay [23] has as its system P388. The experiment in a line: Compound was evaluated for the median survival time of mice infected with P388 leukemia at a dose of 60 […] in q.d. 1-9 schedule. Format: functional, Mus musculus. The gist of the method: as §2
For assay [24], the system named is P388. The experiment in a line: 7-day weight change in mice infected with P388 leukemia at a dose of 60 […] in q.d. 1-9 schedule.
For assay [25], the system named is P388. Nature of the assay: Compound was evaluated for the 7-day percent change in weight of mice infected with P388 leukemia at a dose of 20 […] in b.i.d. x 4 schedule. It is filed as functional, Mus musculus. The gist of the method:
(§3)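 Groups of five male B6D2F1J mice were inoculated ip with 10^6 P388 cells on day 0. Drugs were given ip in water on q.d. 1-4, b.i.d. × 4 or q.d. 1-9 schedules. Animals were weighed on days 1 and 7, and weight change was expressed as a percentage.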

Assay [26] deals with P388. Nature of the assay: Compound was evaluated for the 7-day percent change in weight of mice infected with P388 leukemia at a dose of 20 […] in q.d. 1-4 schedule. It is filed as functional, Mus musculus. The gist of the method: as §3
The subject of assay [27] is P388. The experiment in a line: Compound was evaluated for the 7-day percent change in weight of mice infected with P388 leukemia at a dose of 40 […] in b.i.d. x 4 schedule. It is filed as functional, Mus musculus. The gist of the method:
as §3

Assay [28] concerns P388. Nature of the assay: Compound was evaluated for the 7-day percent change in weight of mice infected with P388 leukemia at a dose of 40 […] in q.d. 1-4 schedule. Format: functional, Mus musculus. In short, it runs like this:
as §3

The test system of assay [29] is P388. Nature of the assay: Compound was evaluated for the 7-day percent change in weight of mice infected with P388 leukemia at a dose of 40 […] in q.d. 1-9 schedule. It is filed as functional, Mus musculus. The gist of the method:
as §3

In assay [30] the test system is P388. The experiment in a line: Percent increase in life span against mice infected with P388 leukemia at a dose of 20 […] in q.d. 1-9 schedule. Format: functional, Mus musculus. In short, it runs like this: as §2
Assay [31] relates to P388. The experiment in a line: Compound was evaluated for the median survival time of mice infected with P388 leukemia at a dose of 20 […] in b.i.d. x 4 schedule. Format: functional, Mus musculus. In short, it runs like this: as §2
In assay [32] the test system is P388. Nature of the assay: Compound was evaluated for the median survival time of mice infected with P388 leukemia at a dose of 20 […] in q.d. 1-4 schedule. Format: functional, Mus musculus. In short, it runs like this:
as §2

For assay [33], the system named is P388. The experiment in a line: Compound was evaluated for the median survival time of mice infected with P388 leukemia at a dose of 20 […] in q.d. 1-9 schedule. It is filed as functional, Mus musculus. The gist of the method:
as §2

Assay [34] has as its system P388. The experiment in a line: Compound was evaluated for the median survival time of mice infected with P388 leukemia at a dose of 40 […] in b.i.d. x 4 schedule. Format: functional, Mus musculus.
In assay [35] the test system is P388. Nature of the assay: Compound was evaluated for the median survival time of mice infected with P388 leukemia at a dose of 40 […] in q.d. 1-4 schedule. It is filed as functional, Mus musculus. In short, it runs like this: as §2
Assay [36] relates to P388. The experiment in a line: Compound was evaluated for the median survival time of mice infected with P388 leukemia at a dose of 40 […] in q.d. 1-9 schedule. Format: functional, Mus musculus. The gist of the method:
as §2

pIC50: −log10 of the molar value.

Consider `O=c1[nH]c(=O)n(COCCO)cc1Br`, for which the pIC50 in the assay on L1210 [1] was 3.00.
As to `Nc1nc(=O)n(COCCO)cc1F`, the pIC50 in the assay on L1210 [2] is 4.00.
In the case of `O=c1[nH]c(=O)n(COCCO)cc1F`, the pIC50 in the assay on L1210 [3] was 4.77. Moreover, the Weight change in the assay with P388 [4] was 4%; in the assay on P388 [5] it was 6%; in the assay on P388 [6] it was 0%; in the assay on P388 [7], 4%; in the assay with P388 [8], 6%; with P388 [9] it was 0%. Besides, the Weight change in the assay on P388 [10] was determined as 0%; in the assay on P388 [11], 5%; with P388 [12], 7%. Also, the Increase with P388 [13] stood at 75%. Besides, the Median survival in the assay with P388 [14] came out at 17 days; in the assay with P388 [15] it was 15 days; in the assay on P388 [16], 18 days; in the assay with P388 [17], 20 days; in the assay on P388 [18], 17 days; with P388 [19] it was 21 days. The Median survival was found to be 21 days with P388 [20], 16 days with P388 [21], 14 days in the assay on P388 [22] and 16 days in the assay on P388 [23]. This compound also gave a 7-day weight change in the assay on P388 [24] of 8%.
Regarding `O=c1[nH]c(=O)n(COCCO)cc1I`, the pIC50 with L1210 [1] is 3.00.
Take `O=c1[nH]cc(F)c(=O)[nH]1` [FLUOROURACIL]: the pIC50 in the assay on L1210 [3] is 6.00. Moreover, the Weight change was 9% in the assay with P388 [25]; -5% in the assay on P388 [26]; -12% with P388 [27]; -29% in the assay with P388 [28]; -23% in the assay with P388 [29]; -2% in the assay on P388 [30]. The Median survival in the assay with P388 [31] stood at 19 days; in the assay on P388 [32] it was 23 days; with P388 [33] it was 21 days; with P388 [34], 12 days; with P388 [35], 10 days; in the assay on P388 [36] it was 12 days.
